Results as given in ChEMBL document CHEMBL2016521, “Preparation, gram-negative antibacterial activity, and hydrolytic stability of novel siderophore-conjugated monocarbam diols” (ACS Med Chem Lett, 2011).
Converted amounts (≈) assume the structure as drawn.

What was measured:
Pseudomonas aeruginosa [1] = test: Antibacterial activity against Pseudomonas aeruginosa; type: functional
Pseudomonas aeruginosa [2] = test: Antibacterial activity against Pseudomonas aeruginosa isolate 1091-05; type: functional
Pseudomonas aeruginosa [3] = test: Antibacterial activity against imipenem-sensitive Pseudomonas aeruginosa isolate 1091-05 infected in sc dosed neutropenic-C3H/HeN mouse assessed as mouse survival administered 4 hrs post infection followed by BID dosing for two days measured on day 10; type: functional; details: isolate 1091-05, sc, read-out: PD50
Acinetobacter baumannii = test: Antibacterial activity against Acinetobacter baumannii AB-3167; type: functional
Klebsiella pneumoniae [4] = test: Antibacterial activity against Klebsiella pneumoniae 1000-02; type: functional
Pseudomonas aeruginosa [5] = test: Antibacterial activity against imipenem-sensitive Pseudomonas aeruginosa isolate 1091-05 infected in ip dosed SF-1 mouse assessed as survival of animal administered 0.5 and 4 hrs post infected measured on day 4; type: functional; details: isolate 1091-05, ip, read-out: PD50
[6] = Fraction unbound in mouse plasma at 1 uM by LC-MS/MS analysis; type: ADME, cell-free
[7] = Chemical stability of the compound in phosphate buffer at pH 8 assessed as drug degradation at 1 uM after 100 hrs by HPLC analysis; type: physicochemical; details: read-out: Drug degradation
Outline: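 Hydrolytic β-lactam ring-opening was followed in aqueous buffer at pH 8.0 and 37 °C over a 100 h incubation. The read-out was percent degradation.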

[8] = Chemical stability of the compound in phosphate buffer at pH 6 at 1 uM after 24 hrs by HPLC analysis; type: physicochemical; details: pH 6, 24 h
Outline: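 Hydrolytic stability of the β-lactam ring was measured in aqueous buffer at pH 6.0 and 37 °C.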

Pseudomonas aeruginosa [9] = test: Antibacterial activity against low inoculum imipenem-sensitive Pseudomonas aeruginosa isolate 1091-05 infected in sc dosed neutropenic-C3H/HeN mouse assessed as mouse survival administered 4 hrs post infection followed by BID dosing for two days measured on day 10; type: functional; details: isolate 1091-05, sc, read-out: PD50
Citrobacter freundii = test: Antimicrobial activity against Citrobacter freundii; type: functional
Klebsiella aerogenes = test: Antimicrobial activity against Enterobacter aerogenes; type: functional
Acinetobacter sp. = test: Antimicrobial activity against Acinetobacter sp.; type: functional
[10] = tested on: Stenotrophomonas maltophilia; test: Antimicrobial activity against Stenotrophomonas maltophilia; type: functional
Serratia marcescens = test: Antimicrobial activity against Serratia marcescens; type: functional
[11] = Plasma protein binding in human; type: ADME, cell-free; details: read-out: PPB (converted)
Klebsiella pneumoniae [12] = test: Antimicrobial activity against Klebsiella pneumoniae clinical isolate; type: functional
Pseudomonas aeruginosa [13] = test: Antibacterial activity against Pseudomonas aeruginosa cystic fibrosis isolate; type: functional
Pseudomonas aeruginosa [14] = test: Antibacterial activity against Pseudomonas aeruginosa clinical isolate; type: functional
Klebsiella pneumoniae [15] = test: Antimicrobial activity against carbapenemase-producing Klebsiella pneumoniae; type: functional
Pseudomonas aeruginosa [16] = test: Antibacterial activity against metallo-beta-lactamase producing Pseudomonas aeruginosa; type: functional
Escherichia coli [17] = test: Antimicrobial activity against CTX-M-positive extended spectrum beta-lactamase-producing Escherichia coli; type: functional
Klebsiella pneumoniae [18] = test: Antimicrobial activity against extended spectrum beta-lactamase-producing Klebsiella pneumoniae; type: functional
Escherichia coli [19] = test: Antimicrobial activity against extended spectrum beta-lactamase-producing Escherichia coli; type: functional
Escherichia coli [20] = test: Antimicrobial activity against Escherichia coli clinical isolate; type: functional

SMILES: CC(C)(O/N=C(\C(=O)N[C@H]1CN(C(=O)[N-]S(=O)(=O)n2nc(-c3cc(=O)c(O)c[nH]3)n(C[C@H](O)CO)c2=O)C1=O)c1csc(N)n1)C(=O)[O-].[Na+].[Na+]
- MIC90 (Pseudomonas aeruginosa [1]): 1 µg/mL
- MIC (Pseudomonas aeruginosa [2]): 0.125 µg/mL
- ED50 (Pseudomonas aeruginosa [3]): 18.6 mg/kg
- MIC (Acinetobacter baumannii): 0.5 µg/mL
- MIC (Klebsiella pneumoniae [4]): 0.5 µg/mL

SMILES: C[C@@H](O)Cn1c(-c2cc(=O)c(O)c[nH]2)nn(S(=O)(=O)[N-]C(=O)N2C[C@H](NC(=O)/C(=N\OC(C)(C)C(=O)[O-])c3csc(N)n3)C2=O)c1=O.[Na+].[Na+]
- MIC90 (Pseudomonas aeruginosa [1]): 1 µg/mL
- MIC (Pseudomonas aeruginosa [2]): 0.125 µg/mL
- ED50 (Pseudomonas aeruginosa [3]): 32.7 mg/kg
- MIC (Acinetobacter baumannii): 1 µg/mL
- MIC (Klebsiella pneumoniae [4]): 0.5 µg/mL
- ED50 (Pseudomonas aeruginosa [5]): < 1 mg/kg

SMILES: CC(C)(O/N=C(\C(=O)N[C@H]1CN(C(=O)[N-]S(=O)(=O)n2nc(-c3cc(=O)c(O)c[nH]3)n(CC(N)=O)c2=O)C1=O)c1csc(N)n1)C(=O)[O-].[Na+].[Na+]
- MIC90 (Pseudomonas aeruginosa [1]): 1 µg/mL
- MIC (Pseudomonas aeruginosa [2]): 0.125 µg/mL
- ED50 (Pseudomonas aeruginosa [3]): 25 mg/kg
- MIC (Acinetobacter baumannii): 1 µg/mL
- MIC (Klebsiella pneumoniae [4]): 1 µg/mL

SMILES: COCCn1c(-c2cc(=O)c(O)c[nH]2)nn(S(=O)(=O)[N-]C(=O)N2C[C@H](NC(=O)/C(=N\OC(C)(C)C(=O)[O-])c3csc(N)n3)C2=O)c1=O.[Na+].[Na+]
- MIC90 (Pseudomonas aeruginosa [1]): 1 µg/mL
- MIC (Pseudomonas aeruginosa [2]): 0.5 µg/mL
- ED50 (Pseudomonas aeruginosa [3]): > 70.8 mg/kg
- MIC (Acinetobacter baumannii): 4 µg/mL
- MIC (Klebsiella pneumoniae [4]): 0.5 µg/mL

SMILES: CC(C)(O/N=C(\C(=O)N[C@H]1CN(C(=O)[N-]S(=O)(=O)n2nc(-c3cc(=O)c(O)c[nH]3)n(C[C@@H]3CCCO3)c2=O)C1=O)c1csc(N)n1)C(=O)[O-].[Na+].[Na+]
- MIC (Pseudomonas aeruginosa [2]): 0.5 µg/mL
- ED50 (Pseudomonas aeruginosa [3]): > 100 mg/kg
- MIC (Acinetobacter baumannii): 2 µg/mL
- MIC (Klebsiella pneumoniae [4]): 0.5 µg/mL
- ED50 (Pseudomonas aeruginosa [5]): 2.8 mg/kg

SMILES: C[C@H]1[C@H](NC(=O)/C(=N\OC(C)(C)C(=O)[O-])c2csc(N)n2)C(=O)N1C(=O)[N-]S(=O)(=O)n1nc(-c2cc(=O)c(O)c[nH]2)n(C[C@@H](O)CO)c1=O.[Na+].[Na+]
- MIC90 (Pseudomonas aeruginosa [1]): 0.5 µg/mL
- fraction unbound at 1 µM [6]: 0.51
- degraded at 100 h, 1 µM [7]: 20%
- MIC (Pseudomonas aeruginosa [2]): 0.25 µg/mL
- Stability [8]: Stable
- MIC (Acinetobacter baumannii): 2 µg/mL
- MIC (Klebsiella pneumoniae [4]): 0.5 µg/mL
- ED50 (Pseudomonas aeruginosa [9]): 1.4 mg/kg

SMILES: C[C@H](O)Cn1c(-c2cc(=O)c(O)c[nH]2)nn(S(=O)(=O)[N-]C(=O)N2C(=O)[C@@H](NC(=O)/C(=N\OC(C)(C)C(=O)[O-])c3csc(N)n3)[C@@H]2C)c1=O.[Na+].[Na+]
- MIC90 (Pseudomonas aeruginosa [1]): 0.5 µg/mL
- MIC (Pseudomonas aeruginosa [2]): 0.25 µg/mL
- ED50 (Pseudomonas aeruginosa [3]): 21.3 mg/kg
- MIC (Acinetobacter baumannii): 4 µg/mL
- MIC (Klebsiella pneumoniae [4]): 1 µg/mL

SMILES: C[C@H]1[C@H](NC(=O)/C(=N\OC(C)(C)C(=O)O)c2csc(N)n2)C(=O)N1S(=O)(=O)O [AZTREONAM]
- MIC50 (Citrobacter freundii): 0.25 µg/mL (≈ 0.574 µM)
- MIC90 (Citrobacter freundii): 64 µg/mL (≈ 147 µM)
- MIC90 (Klebsiella aerogenes): 64 µg/mL (≈ 147 µM)
- MIC (Pseudomonas aeruginosa [2]): 8 µg/mL (≈ 18.4 µM)
- MIC50 (Acinetobacter sp.): 32 µg/mL (≈ 73.5 µM)
- MIC90 (Acinetobacter sp.): > 64 µg/mL
- ED50 (Pseudomonas aeruginosa [3]): > 200 mg/kg
- MIC (Acinetobacter baumannii): 32 µg/mL (≈ 73.5 µM)
- MIC50 [10]: > 64 µg/mL
- MIC90 [10]: > 64 µg/mL
- ED50 (Pseudomonas aeruginosa [5]): > 50 mg/kg
- MIC50 (Serratia marcescens): 0.5 µg/mL (≈ 1.15 µM)
- MIC90 (Serratia marcescens): > 64 µg/mL

SMILES: C=CC1=C(C(=O)O)N2C(=O)[C@@H](NC(=O)/C(=N\OCC(=O)O)c3csc(N)n3)[C@H]2SC1 [CEFIXIME]
- fraction unbound [11]: 0.35

SMILES: COCC1=C(C(=O)O)N2C(=O)[C@@H](NC(=O)/C(=N\OC)c3csc(N)n3)[C@H]2SC1 [CEFPODOXIME]
- fraction unbound [11]: 0.75

SMILES: C[C@@H](O)[C@H]1C(=O)N2C(C(=O)O)=C(S[C@@H]3CN[C@H](C(=O)N(C)C)C3)[C@H](C)[C@H]12 [MEROPENEM]
- MIC90 (Pseudomonas aeruginosa [1]): > 64 µg/mL
- MIC50 (Citrobacter freundii): 0.06 µg/mL (≈ 0.156 µM)
- MIC90 (Citrobacter freundii): 0.25 µg/mL (≈ 0.652 µM)
- MIC50 (Klebsiella aerogenes): 0.06 µg/mL (≈ 0.156 µM)
- MIC90 (Klebsiella aerogenes): 0.25 µg/mL (≈ 0.652 µM)
- MIC50 (Klebsiella pneumoniae [12]): 0.06 µg/mL (≈ 0.156 µM)
- MIC90 (Klebsiella pneumoniae [12]): 32 µg/mL (≈ 83.4 µM)
- degraded at 100 h, 1 µM [7]: 50%
- MIC (Pseudomonas aeruginosa [2]): 0.5 µg/mL (≈ 1.3 µM)
- MIC50 (Acinetobacter sp.): 1 µg/mL (≈ 2.61 µM)
- MIC90 (Acinetobacter sp.): 32 µg/mL (≈ 83.4 µM)
- ED50 (Pseudomonas aeruginosa [3]): 1.04 mg/kg
- MIC50 (Pseudomonas aeruginosa [13]): 8 µg/mL (≈ 20.9 µM)
- MIC90 (Pseudomonas aeruginosa [13]): > 64 µg/mL
- MIC50 (Pseudomonas aeruginosa [14]): 8 µg/mL (≈ 20.9 µM)
- MIC90 (Pseudomonas aeruginosa [14]): > 64 µg/mL
- MIC (Acinetobacter baumannii): 0.25 µg/mL (≈ 0.652 µM)
- MIC50 [10]: > 64 µg/mL
- MIC90 [10]: > 64 µg/mL
- MIC (Klebsiella pneumoniae [4]): < 1 µg/mL
- MIC50 (Klebsiella pneumoniae [15]): 0.06 µg/mL (≈ 0.156 µM)
- MIC90 (Klebsiella pneumoniae [15]): 32 µg/mL (≈ 83.4 µM)
- MIC50 (Pseudomonas aeruginosa [16]): 8 µg/mL (≈ 20.9 µM)
- MIC90 (Pseudomonas aeruginosa [16]): > 64 µg/mL
- MIC50 (Escherichia coli [17]): 0.06 µg/mL (≈ 0.156 µM)
- MIC90 (Escherichia coli [17]): 0.06 µg/mL (≈ 0.156 µM)
- MIC50 (Klebsiella pneumoniae [18]): 0.06 µg/mL (≈ 0.156 µM)
- MIC90 (Klebsiella pneumoniae [18]): 32 µg/mL (≈ 83.4 µM)
- ED50 (Pseudomonas aeruginosa [5]): 1.3 mg/kg
- MIC50 (Serratia marcescens): 0.06 µg/mL (≈ 0.156 µM)
- MIC90 (Serratia marcescens): > 64 µg/mL
- MIC50 (Escherichia coli [19]): 0.06 µg/mL (≈ 0.156 µM)
- MIC90 (Escherichia coli [19]): 0.06 µg/mL (≈ 0.156 µM)
- MIC50 (Escherichia coli [20]): 0.06 µg/mL (≈ 0.156 µM)
- MIC90 (Escherichia coli [20]): 0.06 µg/mL (≈ 0.156 µM)
